Laboratory results from ChEMBL document CHEMBL1124429, “Heterocyclic analogues of benzamide antiarrhythmic agents” (J Med Chem, 1989).
Blank lines part the entries; values can stand above or below the compound they belong to. Activity calls are given as the source filed them.

Legend:
Canis familiaris [1] = organism: Canis familiaris; test: Percent change from control in the rate of rise of phase 0 of the action potential at 10 uM concentration on Canine Purkinje fibers.; design: species or system Canis lupus familiaris, Purkinje fiber; settings: dog
Canis familiaris [2] = organism: Canis familiaris; test: Maximum Percent change from control in the rate of rise of phase 0 of the action potential at 100 uM concentration on Canine Purkinje fibers.; format: Canis lupus familiaris, Purkinje fiber; settings: dog, in vitro
Outline: (§1)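 Isolated canine Purkinje fibers were superfused with physiological saline gassed with 95% O2/5% CO2 (pH 7.35–7.40) at 36 ± 0.5 °C. Paced at 1.0 Hz with 2-ms pulses at twice diastolic threshold. After up to 1 h stabilization, compounds were tested over 10^-8 to 10^-3 M, 30 min per concentration, one compound per fiber, with vehicle controls. Intracellular microelectrodes (3 M KCl) recorded Vmax and APD95; maximum percent change from control is reported with its concentration.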

Canis familiaris [3] = organism: Canis familiaris; test: Maximum percent change in conduction time (CT) at 10 uM concentration tested on Canine ventricular muscle fibre; format: functional, Canis lupus familiaris, Muscle tissue
Outline: (§2)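 Canine right ventricular papillary muscle strips were superfused at 36 ± 0.5 °C with saline gassed with 95% O2/5% CO2. Diastolic threshold was found with 2-ms stimuli at 4000 ms cycle length, then pacing at 4× threshold for 60 min equilibration. FRP was measured at 1000 ms cycle length by S1-S2 premature stimulus after every tenth S1. Conduction time came from a bipolar electrogram. Various compound concentrations were tested, one compound per strip, with vehicle controls. Percent change from control was taken at 10 µM, or the maximum change with its concentration; for N ≥ 3, mean with range.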

Canis familiaris [4] = organism: Canis familiaris; test: Percent change from control in conduction time (CT) at 10 uM concentration tested on Canine ventricular muscle fibre.; M is minimal(<10% change in CT); format: functional; settings: Canis lupus familiaris, Muscle tissue; outline: as §2
Canis familiaris [5] = organism: Canis familiaris; test: Maximum percent change in repolarization at 100 uM concentration on Canine Purkinje fibers.; format: functional, Canis lupus familiaris, Purkinje fiber; outline: as §1
Canis familiaris [6] = organism: Canis familiaris; test: Percent change in repolarization at 10 Purkinje fibers.; format: functional, Canis lupus familiaris, Purkinje fiber
Outline: (§3)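 Canine Purkinje fibers were held in oxygenated (95% O2–5% CO2) physiological saline, pH 7.35–7.40, at 36 ± 0.5 °C and paced at 1.0 Hz with 2-ms pulses at twice diastolic threshold. Intracellular microelectrodes (3 M KCl) recorded Vmax and APD95 simultaneously. After up to 1 h of stabilization, compounds were tested from 10^-8 to 10^-3 M with 30 min per concentration. One compound per fiber, with vehicle controls. For N ≥ 3, values are the mean with the range.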

Canis familiaris [7] = organism: Canis familiaris; test: Maximum percent change in functional refractory period(FRP) of compound (30 uM) was tested on Canine ventricular muscle fibre.; design: species or system Canis lupus familiaris, Muscle tissue; outline: as §2
Canis familiaris [8] = organism: Canis familiaris; test: Percent change from control in the functional refractory period (FRP) at 10 uM conc. on Canine ventricular muscle fibre.; design: species or system Canis lupus familiaris, Muscle tissue; outline: as §2
Cavia porcellus [9] = organism: Cavia porcellus; test: Concentration of compound which gives a 20% decrease in contractile force was tested on papillary muscle of guinea pig, activity was expressed as EC-20.; format: functional; settings: Muscle tissue
Outline: (§4)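 Contractile force measured in an isolated cardiac muscle preparation. Value is the concentration giving a 20% decrease in force of contraction. NR marks that this decrease was not reached. Values come from individual experiments; for N ≥ 3, the mean is given with the range.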

Canis familiaris [10] = organism: Canis familiaris; test: Maximum percent change in conduction time (CT) at 100 uM concentration tested on Canine ventricular muscle fibre; format: functional, Canis lupus familiaris, Muscle tissue; outline: as §2
Canis familiaris [11] = organism: Canis familiaris; test: Maximum percent change in functional refractory period (FRP) at 100 uM on Canine ventricular muscle fibre.; design: species or system Canis lupus familiaris, Muscle tissue; outline: as §2
Canis familiaris [12] = organism: Canis familiaris; test: Maximum Percent change from control in the rate of rise of phase 0 of the action potential at 100 uM concentration on Canine Purkinje fibers.; settings: dog, in vitro
Canis familiaris [13] = organism: Canis familiaris; test: Percent change from control in the rate of rise of phase 0 of the action potential at 10 uM concentration on Canine Purkinje fibers.; value ranges from 0-2; design: species or system Canis lupus familiaris, Purkinje fiber; settings: dog, in vitro
Canis familiaris [14] = organism: Canis familiaris; test: The maximum Percent change from control in the rate of rise of phase 0 of the action potential at 100 uM concentration on Canine Purkinje fibers.; design: species or system Canis lupus familiaris, Purkinje fiber; settings: dog; outline: as §3
Canis familiaris [15] = organism: Canis familiaris; test: The maximum Percent change from control in the rate of rise of phase 0 of the action potential at 1 uM concentration on Canine Purkinje fibers.; design: species or system Canis lupus familiaris, Purkinje fiber; settings: dog; outline: as §3
Canis familiaris [16] = organism: Canis familiaris; test: The maximum percent change in action potential (Vmax ) at concentration observed (0.1 uM ) was tested on Canine Purkinje fibers.; design: species or system Canis lupus familiaris, Purkinje fiber; settings: dog, in vitro; outline: as §3
Canis familiaris [17] = organism: Canis familiaris; test: Maximum percent change in conduction time (CT) at 0.1 uM concentration tested on Canine ventricular muscle fibre; format: functional, Canis lupus familiaris, Muscle tissue; outline: as §2
Canis familiaris [18] = organism: Canis familiaris; test: Maximum percent change in conduction time (CT) at 1 uM concentration tested on Canine ventricular muscle fibre; format: functional, Canis lupus familiaris, Muscle tissue; outline: as §2
Canis familiaris [19] = organism: Canis familiaris; test: Percent change from control in conduction time (CT) at 10 uM concentration tested on Canine ventricular muscle fibre.; value ranges from -11.0-0; format: functional, Canis lupus familiaris, Muscle tissue; outline: as §2
Canis familiaris [20] = organism: Canis familiaris; test: Maximum percent change in repolarization at 100 uM concentration on Canine Purkinje fibers.; value ranges from 14-20; format: functional, Canis lupus familiaris, Purkinje fiber; outline: as §1
Canis familiaris [21] = organism: Canis familiaris; test: Percent change in repolarization at 10 Purkinje fibers; value ranges from -3.0-7.0.; format: functional, Canis lupus familiaris, Purkinje fiber; outline: as §3
Canis familiaris [22] = organism: Canis familiaris; test: Maximum percent change in functional refractory period (FRP) at 10 uM on Canine ventricular muscle fibre.; design: species or system Canis lupus familiaris, Muscle tissue; outline: as §2
Canis familiaris [23] = organism: Canis familiaris; test: Percent change from control in the functional refractory period (FRP) at 10 uM conc. on Canine ventricular muscle fibre.; value ranges from 11-23; design: species or system Canis lupus familiaris, Muscle tissue; outline: as §2
Canis familiaris [24] = organism: Canis familiaris; test: Maximum Percent change from control in the rate of rise of phase 0 of the action potential at 10 uM concentration on Canine Purkinje fibers.; format: functional, Canis lupus familiaris, Purkinje fiber; settings: dog, in vitro; outline: as §1
Canis familiaris [25] = organism: Canis familiaris; test: Maximum Percent change from control in the rate of rise of phase 0 of the action potential at 30 uM concentration on Canine Purkinje fibers.; design: species or system Canis lupus familiaris, Purkinje fiber; settings: dog, in vitro; outline: as §1
[26] = Maximum Percent change from control in the rate of rise of phase 0 of the action potential at 30 uM concentration on Canine Purkinje fibers; CB is conduction block.; format: functional, tissue-based; settings: Purkinje fiber; outline: as §1
Canis familiaris [27] = organism: Canis familiaris; test: Percent change from control in conduction time (CT) at 10 uM concentration tested on Canine ventricular muscle fibre.; format: functional, Canis lupus familiaris, Muscle tissue; outline: as §2
Canis familiaris [28] = organism: Canis familiaris; test: Maximum percent change in repolarization at 10 uM concentration on Canine Purkinje fibers.; format: functional, Canis lupus familiaris, Purkinje fiber; outline: as §1
Canis familiaris [29] = organism: Canis familiaris; test: Maximum percent change in repolarization at 30 uM concentration on Canine Purkinje fibers.; format: functional, Canis lupus familiaris, Purkinje fiber; outline: as §1
Canis familiaris [30] = organism: Canis familiaris; test: Percent change in repolarization at 10 Purkinje fibers.; value ranges from -23-17; format: functional, Canis lupus familiaris, Purkinje fiber; outline: as §3
Canis familiaris [31] = organism: Canis familiaris; test: Percent change from control in the rate of rise of phase 0 of the action potential at 10 uM concentration on Canine Purkinje fibers.; value ranges from -13 - -2; format: organism-based, Canis lupus familiaris, Purkinje fiber; settings: dog, in vitro
Canis familiaris [32] = organism: Canis familiaris; test: Percent change in conduction time (CT) at 10 uM concentration tested on Canine ventricular muscle fibre; value ranges from -14-6; format: functional, Canis lupus familiaris, Muscle tissue
Canis familiaris [33] = organism: Canis familiaris; test: Percent change in repolarization at 10 Purkinje fibers.; value ranges from -5 - 5; format: functional, Canis lupus familiaris, Purkinje fiber; outline: as §3
Canis familiaris [34] = organism: Canis familiaris; test: Percent change from control in the functional refractory period (FRP) at 10 uM conc. on Canine ventricular muscle fibre.; value ranges from -5-3; design: species or system Canis lupus familiaris, Muscle tissue; outline: as §2
Canis familiaris [35] = organism: Canis familiaris; test: Maximum percent change in functional refractory period (FRP) at 100 uM on Canine ventricular muscle fibre.; value ranges from 5-18; design: species or system Canis lupus familiaris, Muscle tissue; outline: as §2
Cavia porcellus [36] = organism: Cavia porcellus; test: Concentration of compound ( ) which gives a 20% decrease in contractile force was tested on papillary muscle of guinea pig, activity was expressed as EC-20.; format: functional; settings: Muscle tissue; outline: as §4

SMILES: CCN(CC)CCNC(=O)c1c(C)[nH]c(C)c1C
Vmax (Canis familiaris [1]; in vivo): -18% | Vmax (Canis familiaris [2]): -45% | CT (Canis familiaris [3]): -8% | CT (Canis familiaris [4]): Minimal | APD95 (Canis familiaris [5]): -5% | APD95 (Canis familiaris [6]): 2% | FRP (Canis familiaris [7]): 6% | FRP (Canis familiaris [8]): 1% | EC20 (Cavia porcellus [9]): 30 µM

SMILES: CCN(CC)CCNC(=O)c1cc(Cl)c(N)cc1OC [METOCLOPRAMIDE]
Vmax (Canis familiaris [1]; in vitro): -3% | CT (Canis familiaris [10]): 17% | CT (Canis familiaris [4]): inactive | APD95 (Canis familiaris [5]): -17% | APD95 (Canis familiaris [6]): 1% | FRP (Canis familiaris [8]): 17% | FRP (Canis familiaris [11]): 33% | EC20 (Cavia porcellus [9]): 10 µM | Vmax (Canis familiaris [12]): -25%

Further lines, with some results ahead:

Vmax (Canis familiaris [13]): 1% | Vmax (Canis familiaris [14]): 5% | Vmax (Canis familiaris [15]): 2% | Vmax (Canis familiaris [16]): 6%
SMILES: CCN(CC)CCNC(=O)c1ccc(NC(C)=O)cc1 [ACECAINIDE]
CT (Canis familiaris [17]): -11% | CT (Canis familiaris [10]): 6% | CT (Canis familiaris [18]): -9% | CT (Canis familiaris [19]): -9.7% | APD95 (Canis familiaris [20]): 16.3% | APD95 (Canis familiaris [21]): 3% | FRP (Canis familiaris [22]): 23% | FRP (Canis familiaris [23]): 16.8% | FRP (Canis familiaris [11]): 31%

Vmax (Canis familiaris [1]; in vitro): -37.7% | Vmax (Canis familiaris [24]): -30% | Vmax (Canis familiaris [25]): -66%
SMILES: CCN(CC)CCNC(=O)c1cc2cccc(OCc3ccccc3)c2[nH]1
Vmax [26]: Conduction block | CT (Canis familiaris [10]): 4% | CT (Canis familiaris [27]): -13% | APD95 (Canis familiaris [28]): 17% | APD95 (Canis familiaris [29]): -25% | APD95 (Canis familiaris [30]): -7% | FRP (Canis familiaris [8]): 2% | FRP (Canis familiaris [11]): 10% | EC20 (Cavia porcellus [9]): 6 µM

Vmax (Canis familiaris [31]): -7% | Vmax (Canis familiaris [2]): -35% | Vmax (Canis familiaris [25]): -19%
SMILES: CCN(CC)CCNC(=O)c1cc2cccc(O)c2[nH]1
CT (Canis familiaris [10]): 16% | CT (Canis familiaris [3]): -14% | CT (Canis familiaris [18]): -3% | CT (Canis familiaris [32]): -3.3% | APD95 (Canis familiaris [5]): -28% | APD95 (Canis familiaris [28]): 5% | APD95 (Canis familiaris [29]): -9% | APD95 (Canis familiaris [33]): 0.7% | FRP (Canis familiaris [34]): -1% | FRP (Canis familiaris [35]): 10% | EC20 (Cavia porcellus [36]): 30 µM
